One may read the MIC as the lowest concentration found to suppress growth. For orientation: pKa means the pH at which an ionisable group is half protonated. A higher pKa goes with a group that holds its proton tightly. Usually GI50 stands for the concentration that inhibits growth by half. The low end stands for more potent growth inhibition, the high end for less potent growth inhibition.

Consider three compounds from ChEMBL document CHEMBL4270612, “Discovery of dual GyrB/ParE inhibitors active against Gram-negative bacteria” (Eur J Med Chem, 2018).

Converted amounts (≈) assume the structure as drawn.

Data set [1] deals with Acinetobacter baumannii. In words: Antibacterial activity against Acinetobacter baumannii ARC3657 after 24 hrs by broth microdilution method. The class given is functional. The note with it: ARC3657, 24 h. The method in brief: (§1)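 Broth microdilution per CLSI. Bacterial suspension adjusted to 1×10^6 CFU/mL in cation-adjusted Mueller–Hinton broth and mixed 1:1 with 2-fold serial compound dilutions. Final DMSO 2.5% v/v. Plates incubated at 35 °C with shaking at 140 rpm for 24 h.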
A general note: Dilution methods test growth across graded concentrations, often in twofold steps.

Data set [2] concerns Acinetobacter baumannii. In words: Antibacterial activity against Acinetobacter baumannii ARC2728 after 24 hrs by broth microdilution method. The class given is functional. The note with it: ARC2728, 24 h. The essentials:
as §1

Data set [3] relates to Enterococcus faecalis. In words: Antibacterial activity against Enterococcus faecalis ATCC 29212 after 24 hrs by broth microdilution method. The class given is functional. The conditions noted are these: ATCC 29212, 24 h. The essentials:
as §1

The subject of data set [4] is Staphylococcus aureus. In words: Antibacterial activity against Staphylococcus aureus ATCC 29213 after 24 hrs in presence of 2% human albumin by broth microdilution method. The class given is functional. The note with it: ATCC 29213, 24 h.
Data set [5] is described as follows: Protein binding in human plasma. The class given is ADME, cell-free. The conditions noted are these: read-out: PPB (converted).
Data set [6] concerns Acinetobacter baumannii. Put plainly: Antibacterial activity against Acinetobacter baumannii ARC3882 after 24 hrs by broth microdilution method. The class given is functional. The conditions noted are these: ARC3882, 24 h. The method in brief: as §1
For data set [7], the system named is Streptococcus pneumoniae. In words: Antibacterial activity against Streptococcus pneumoniae ATCC 49619 after 24 hrs by broth microdilution method. It counts as functional. The note with it: ATCC 49619, 24 h. The method in brief:
as §1

A short description of data set [8]: Dissociation constant, basic pKa of compound by pH metric method. It counts as physicochemical. The method in brief:
(§2)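 Potentiometric (pH-metric) titration on an automated titrator, Gold Standard pH metric assay, run in triplicate.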

Data set [9] has as its system Pseudomonas aeruginosa. In words: Antibacterial activity against Pseudomonas aeruginosa ARC3925 after 24 hrs by broth microdilution method. It counts as functional. The note with it: ARC3925, 24 h. The essentials:
(§3)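 Broth microdilution per CLSI. Bacterial suspension adjusted to 1×10^6 CFU/mL in cation-adjusted Mueller–Hinton broth and mixed 1:1 with 2-fold serial compound dilutions. Plates incubated at 35 °C with shaking at 140 rpm for 24 h.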

Data set [10] deals with Pseudomonas aeruginosa. Put plainly: Antibacterial activity against Pseudomonas aeruginosa ARC3607 after 24 hrs by broth microdilution method. It counts as functional. The conditions noted are these: ARC3607, 24 h. The essentials:
as §1

The subject of data set [11] is Acinetobacter baumannii. Put plainly: Antibacterial activity against Acinetobacter baumannii ARC2675 after 24 hrs by broth microdilution method. It counts as functional. The note with it: ARC2675, 24 h. The essentials:
as §3

Data set [12] in a line: Growth inhibition of human A549 cells. It counts as cell-based.
Data set [13] has as its system Staphylococcus aureus. In words: Antibacterial activity against Staphylococcus aureus ATCC 29213 after 24 hrs by broth microdilution method. The class given is functional. The conditions noted are these: ATCC 29213, 24 h. The method in brief: as §1
In data set [14] the test system is Acinetobacter baumannii. Put plainly: Antibacterial activity against Acinetobacter baumannii ARC3489 after 24 hrs by broth microdilution method. The class given is functional. The conditions noted are these: ARC3489, 24 h. The essentials: as §1
The subject of data set [15] is Acinetobacter baumannii. In words: Antibacterial activity against Acinetobacter baumannii ARC3484 after 24 hrs by broth microdilution method. It counts as functional. The note with it: ARC3484, 24 h. The method in brief:
as §3

For data set [16], the system named is Acinetobacter baumannii. Put plainly: Antibacterial activity against Acinetobacter baumannii ARC3493 after 24 hrs by broth microdilution method. It counts as functional. The note with it: ARC3493, 24 h. The method in brief: as §1
Data set [17] can be described thus: Dissociation constant, acidic pKa of compound by pH metric method. It counts as physicochemical. The method in brief:
as §2

The test system of data set [18] is Acinetobacter baumannii. In words: Antibacterial activity against Acinetobacter baumannii ARC2781 after 24 hrs by broth microdilution method. The class given is functional. The conditions noted are these: ARC2781, 24 h. The method in brief: as §3
In data set [19] the test system is Pseudomonas aeruginosa. Put plainly: Antibacterial activity against Pseudomonas aeruginosa PAO1 after 24 hrs by broth microdilution method. The class given is functional. The note with it: PAO1, 24 h. The essentials:
as §1

For data set [20], the system named is Pseudomonas aeruginosa. In words: Antibacterial activity against Pseudomonas aeruginosa ARC4063 after 24 hrs by broth microdilution method. The class given is functional. The note with it: ARC4063, 24 h. The method in brief:
as §3

A short description of data set [21]: Dissociation constant, pKa of compound by pH metric method. The class given is physicochemical. The method in brief: as §2

`CCNC(=O)Nc1cc(-c2nc(C3CC3)cs2)c(-c2cc(-c3n[nH]c(=O)o3)cnc2N2C3CCC2CN(C)C3)cn1`: the MIC in data set [1] was 2 µg/mL (≈ 3.49 µM); in data set [2], 1 µg/mL (≈ 1.74 µM); in data set [3] it was less than 0.06 µg/mL; in data set [4] it was less than 0.06 µg/mL; in [6] it was 1 µg/mL (≈ 1.74 µM); in data set [7], less than 0.06 µg/mL. In addition, the MIC is 4 µg/mL (≈ 6.97 µM) in data set [9]; 4 µg/mL (≈ 6.97 µM) in data set [10]; 2 µg/mL (≈ 3.49 µM) in data set [11]; less than 0.06 µg/mL in data set [13]; 1 µg/mL (≈ 1.74 µM) in [14]; 2 µg/mL (≈ 3.49 µM) in data set [15]. Moreover, the MIC was determined as 1 µg/mL (≈ 1.74 µM) in data set [16], 0.25 µg/mL (≈ 0.436 µM) in data set [18], 1.14 µg/mL (≈ 1.99 µM) in data set [19] and 4 µg/mL (≈ 6.97 µM) in data set [20]. Also, the fraction unbound in [5] was 0.149. Moreover, the pKa in data set [8] worked out at 7.9; in data set [17] it was 6.7. The GI50 in data set [12] is more than 25 µM.

Turning to `CCNC(=O)Nc1cc(-c2nc(C(F)(F)F)cs2)c(-c2cc(-c3n[nH]c(=O)o3)cnc2N2C3CCC2CN(C)C3)cn1`, the MIC was 2 µg/mL (≈ 3.32 µM) in [1]; 1 µg/mL (≈ 1.66 µM) in [2]; less than 0.06 µg/mL in [3]; less than 0.06 µg/mL in [4]; 1 µg/mL (≈ 1.66 µM) in data set [6]; less than 0.06 µg/mL in data set [7]. Also, the MIC in [9] was 8 µg/mL (≈ 13.3 µM); in [10], 16 µg/mL (≈ 26.6 µM); in data set [11], 4 µg/mL (≈ 6.65 µM); in data set [13], less than 0.06 µg/mL; in data set [14], 1 µg/mL (≈ 1.66 µM); in data set [15], 2 µg/mL (≈ 3.32 µM). For the same compound, the MIC was determined as 1 µg/mL (≈ 1.66 µM) in data set [16], 0.25 µg/mL (≈ 0.416 µM) in data set [18], 2.4 µg/mL (≈ 3.99 µM) in data set [19] and 8 µg/mL (≈ 13.3 µM) in data set [20]. Also, the fraction unbound in data set [5] is 0.211. Further, the pKa in data set [8] was 7.8; in data set [17], 6.7. In addition, the GI50 in data set [12] is more than 40 µM.

`CCNC(=O)Nc1cc(-c2nc(C(F)(F)F)cs2)c(-c2cc3ncccc3nc2N2C3CCC2CN(C)C3)cn1`: the MIC in [1] is 4 µg/mL (≈ 7.03 µM); in data set [2] it was 1 µg/mL (≈ 1.76 µM); in [3] it was less than 0.06 µg/mL; in [4] it was less than 0.06 µg/mL; in [6], 2 µg/mL (≈ 3.52 µM); in data set [7], less than 0.06 µg/mL. For the same compound, the MIC in [9] was 16 µg/mL (≈ 28.1 µM); in [10], 64 µg/mL (≈ 113 µM); in [11], 4 µg/mL (≈ 7.03 µM); in data set [13], less than 0.06 µg/mL; in [14], 2 µg/mL (≈ 3.52 µM); in data set [15], 4 µg/mL (≈ 7.03 µM). For the same compound, the MIC in data set [16] was 2 µg/mL (≈ 3.52 µM); in data set [18], 0.5 µg/mL (≈ 0.879 µM); in [19], 9.09 µg/mL (≈ 16 µM); in data set [20] it was 16 µg/mL (≈ 28.1 µM). The fraction unbound in data set [5] is 0.03. The same compound had a GI50 in data set [12] of more than 25 µM. This compound showed a pKa in [21] of 7.8.
